{"source": "paper PMC10353488", "about": "(Journal of medicinal chemistry, 2020)", "key": {"D. melanogaster": {"tested_on": "D. melanogaster", "experiment": "Toxicity", "type": "in vivo, Drosophila melanogaster", "conditions": "0.25, 0.5, and 1.0 mM", "summary_of_the_method": "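Eggs from two different crosses collected for 8 hours in culture flasks on solid agar base (5% w/v) topped with live baker's yeast plus sugar.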"}, "[1]": {"tested_on": "C. trachomatis serovar L2", "experiment": "Inclusion forming units", "type": "cell-based, Chlamydia trachomatis", "conditions": "50 μg/mL, added 8 h after infection, 24 h"}, "S. aureus JE2": {"tested_on": "S. aureus JE2", "experiment": "Broth microdilution antibacterial assay, S. aureus JE2", "type": "cell-based, Staphylococcus aureus", "conditions": "concentrations up to 256 μg/mL"}, "[2]": {"tested_on": "human keratinocyte (HaCaT) cells", "experiment": "Cytotoxicity assay", "type": "cell-based", "conditions": "50 μg/mL, 24 h"}, "E. coli K12": {"tested_on": "E. coli K12", "experiment": "Broth microdilution antibacterial assay, E. coli K12", "type": "cell-based, Escherichia coli", "conditions": "concentrations up to 256 μg/mL"}, "ClpP": {"tested_on": "ClpP", "experiment": "In vitro casein degradation assay without AAA+ chaperone", "type": "biochemical", "conditions": "FITC-casein 20 μM, 32°C, 3 h"}, "[3]": {"target": "recombinant ClpP1 and ClpP2 from C. trachomatis L2 (Chlamydia trachomatis serovar D, UniProt O84712+P38002)", "experiment": "In vitro casein degradation assay, chlamydial ClpP1/ClpP2", "type": "biochemical", "conditions": "6 μM ClpP1 and ClpP2", "summary_of_the_method": "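C-terminal His6-tagged C. trachomatis L2 ClpP1 and ClpP2 (6 μM each) were purified from clpAPX-null E. coli and used without AAA+ chaperone. Enzyme was preincubated with compound or DMSO for 30 min at 32 °C in HEPES pH 7.6/KCl/MgCl2/DTT/glycerol buffer, then 20 μM FITC-casein was added. Fluorescence (ex 490/em 525 nm) was read every 3 min for 3 h. Unlabeled casein digests were run on SDS-PAGE. ≥3 runs, ≥2 protein preparations.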"}, "[4]": {"experiment": "Metabolic stability in human liver microsomes", "type": "in vitro ADME", "conditions": "human liver microsomes with NADPH"}, "N. meningitidis": {"tested_on": "N. meningitidis", "conditions": "cited from earlier work"}, "H. influenzae": {"tested_on": "H. influenzae", "conditions": "cited from earlier work"}, "[5]": {"conditions": "cited from earlier work"}, "C. trachomatis": {"tested_on": "C. trachomatis", "conditions": "cited from earlier work"}, "human ClpP": {"target": "human ClpP (Homo sapiens, UniProt Q16740)", "sequence (Q16740 57-277)": "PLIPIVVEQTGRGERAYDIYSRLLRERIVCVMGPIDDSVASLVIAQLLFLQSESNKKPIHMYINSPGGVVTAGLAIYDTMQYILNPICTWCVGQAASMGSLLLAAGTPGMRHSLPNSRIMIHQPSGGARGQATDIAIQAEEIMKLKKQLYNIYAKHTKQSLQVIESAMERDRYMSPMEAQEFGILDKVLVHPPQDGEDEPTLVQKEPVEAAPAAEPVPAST", "experiment": "In vitro casein degradation assay, human ClpP", "type": "biochemical", "conditions": "1 μM ClpP", "summary_of_the_method": "(§1)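 Human or mouse ClpP ORF minus the mitochondrial localization signal was codon-optimised, C-terminally His6-tagged, and expressed and purified from clpAPX-null E. coli. 1 μM enzyme, without AAA+ chaperone, was preincubated 30 min at 32 °C with compound or DMSO in 25 mM HEPES pH 7.6 buffer before adding 20 μM FITC-casein. Fluorescence (ex 490/em 525 nm) was read every 3 min over 3 h. ≥3 runs, ≥2 protein preparations.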"}, "mouse ClpP": {"target": "mouse ClpP (Mus musculus, UniProt O88696)", "sequence (O88696 53-272)": "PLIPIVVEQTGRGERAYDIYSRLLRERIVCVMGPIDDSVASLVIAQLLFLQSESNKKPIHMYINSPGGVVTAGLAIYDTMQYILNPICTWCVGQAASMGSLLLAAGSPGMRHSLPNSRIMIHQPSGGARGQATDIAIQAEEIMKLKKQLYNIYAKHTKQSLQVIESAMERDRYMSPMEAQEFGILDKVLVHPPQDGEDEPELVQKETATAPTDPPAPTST", "experiment": "In vitro casein degradation assay, mouse ClpP", "type": "biochemical", "conditions": "1 μM ClpP", "summary_of_the_method": "as §1"}, "[6]": {"tested_on": "epithelial cervix adenocarcinoma (HeLa 229) cells", "experiment": "Cytotoxicity assay", "type": "cell-based, human", "conditions": "50 μg/mL, 24 h"}, "Chlamydia": {"tested_on": "Chlamydia", "conditions": "cited from earlier work"}}, "data": [{"compound": "CC(C)(C(=O)N1CCN(Cc2cccc(Cl)c2)CC1)S(=O)(=O)c1ccc(C(F)(F)F)cn1", "note": "[Compound 41, 2-methyl-1-(4-(3-chlorobenzyl)piperazin-1-yl)-2-((5-(trifluoromethyl)pyridin-2-yl)sulfonyl) propan-1-one]", "values": [{"measurement": "toxicity against D. melanogaster (survival rate)", "setting": "D. melanogaster", "value": "did not show toxicity"}, {"measurement": "impact on chlamydiae (infectious progeny, IFU)", "setting": "[1]", "value": "remarkable impact"}]}, {"compound": "Cc1ccc(CN2CCN(C(=O)C(C)(C)S(=O)(=O)c3ccc(C(F)(F)F)cn3)CC2)cc1", "note": "[Compound 42, 2-methyl-1-(4-(4-methylbenzyl)piperazin-1-yl)-2-((5-(trifluoromethyl)pyridin-2-yl)sulfonyl) propan-1-one]", "values": [{"measurement": "bacterial death", "setting": "S. aureus JE2", "value": "bacterial death was not observed"}, {"measurement": "toxicity towards HaCaT cells", "setting": "[2]", "value": "more tolerated"}, {"measurement": "bacterial death", "setting": "E. coli K12", "value": "bacterial death was not observed"}]}, {"compound": "CC(C)(C(=O)NCCCc1ccccc1)S(=O)(=O)c1ccccc1", "note": "[Compound 9, 2-Methyl-N-(3-Phenylpropyl)-2-(phenylsulfonyl)propanamide]", "values": [{"measurement": "ClpP-dependent casein degradation in the absence of a chaperone", "setting": "ClpP", "value": "little or no degradation"}, {"measurement": "activation of chlamydial ClpP1, ClpP2 or the ClpP1/2 dimer", "setting": "[3]", "value": "some residual decomposition"}]}, {"compound": "CC(C)(C(=O)NCCOc1ccccc1Cl)S(=O)(=O)c1ccc(C(F)(F)F)cn1", "note": "[Compound 28, N-(2-(2-Chlorophenoxy)ethyl)-2-methyl-2-((5-(trifluoromethyl)pyridin-2-yl)sulfonyl) propanamide]", "values": [{"measurement": "bacterial death", "setting": "S. aureus JE2", "value": "bacterial death was not observed"}, {"measurement": "bacterial death", "setting": "E. coli K12", "value": "bacterial death was not observed"}]}, {"compound": "1-(4-(3,4-dichlorophenyl)piperazin-1-yl)-2-((5-(trifluoromethyl)pyridin-2-yl)sulfonyl) propan-1-one [Compound 37]", "values": [{"measurement": "bacterial death", "setting": "S. aureus JE2", "value": "bacterial death was not observed"}, {"measurement": "CL(int) Mean", "setting": "[4]", "value": "111.96 uL/(min*mg protein)"}, {"measurement": "CL(int,H) Mean", "setting": "[4]", "value": "873.80 mL/(min*kg bodywgt.)"}, {"measurement": "T1/2 Mean", "setting": "[4]", "value": 6.25, "unit": "min"}, {"measurement": "toxicity towards HaCaT cells", "setting": "[2]", "value": "more tolerated"}, {"measurement": "bacterial death", "setting": "E. coli K12", "value": "bacterial death was not observed"}, {"measurement": "impact on chlamydiae (infectious progeny, IFU)", "setting": "[1]", "value": "remarkable impact"}]}, {"compound": "CC(C)(C(=O)NCCSc1ccccc1Cl)S(=O)(=O)c1ccc(C(F)(F)F)cn1", "note": "[Compound 1]", "values": [{"measurement": "antibacterial activity against N. meningitidis", "setting": "N. meningitidis", "value": 64, "unit": "µg/mL"}, {"measurement": "antibacterial activity against H. influenzae", "setting": "H. influenzae", "value": 32, "unit": "µg/mL"}, {"measurement": "fold less potent than ADEP1", "setting": "[5]", "value": "10-20 fold"}, {"measurement": "formation of infectious EBs", "setting": "C. trachomatis", "value": "drastic decrease"}]}, {"compound": "CC(C)(C(=O)NCCOc1ccccc1Cl)S(=O)(=O)c1ccccc1", "note": "[Compound 26, N-(2-(2-Chlorophenoxy)ethyl)-2-methyl-2-(Phenylsulfonyl)propanamide]", "values": [{"measurement": "toxicity against D. melanogaster (survival rate)", "setting": "D. melanogaster", "value": "did not show toxicity"}]}, {"compound": "CC(C)(C(=O)NCCCc1ccccc1)S(=O)(=O)c1ccc(C(F)(F)F)cc1", "note": "[Compound 11, 2-Methyl-N-(3-Phenylpropyl)-2-((4-(trifluoromethyl)phenyl)sulfonyl)propanamide]", "values": [{"measurement": "activation of human ClpP", "setting": "human ClpP", "value": "activated"}, {"measurement": "bacterial death", "setting": "S. aureus JE2", "value": "bacterial death was not observed"}, {"measurement": "CL(int,H) Mean", "setting": "[4]", "value": "890.58 mL/(min*kg bodywgt.)"}, {"measurement": "toxicity against D. melanogaster (survival rate)", "setting": "D. melanogaster", "value": "did not show toxicity"}, {"measurement": "activation of mouse ClpP", "setting": "mouse ClpP", "value": "activated"}, {"measurement": "toxicity towards HaCaT cells", "setting": "[2]", "value": "presented toxicity"}, {"measurement": "ClpP-dependent casein degradation in the absence of a chaperone", "setting": "ClpP", "value": "enabled some species of ClpP to degrade casein"}, {"measurement": "bacterial death", "setting": "E. coli K12", "value": "bacterial death was not observed"}, {"measurement": "activation of chlamydial ClpP1, ClpP2 or the ClpP1/2 dimer", "setting": "[3]", "value": "some residual decomposition"}, {"measurement": "toxicity towards HeLa 229 cells", "setting": "[6]", "value": "presented toxicity"}, {"measurement": "impact on chlamydiae (infectious progeny, IFU)", "setting": "[1]", "value": "remarkable impact"}]}, {"compound": "CC(C)(C(=O)NCCSc1ccc(Cl)cc1)S(=O)(=O)c1ccccc1", "note": "[Compound 17, N-(2-((4-Chlorophenyl)thio)ethyl)-2-methyl-2-(phenylsulfonyl)propanamide]", "values": [{"measurement": "ClpP-dependent casein degradation in the absence of a chaperone", "setting": "ClpP", "value": "little or no degradation"}]}, {"compound": "CC(C)(C(=O)NCCSc1ccccc1Cl)S(=O)(=O)c1ccccc1", "note": "[Compound 16, N-(2-((2-chlorophenyl)thio)ethyl)-2-methyl-2-(phenylsulfonyl)propanamide]", "values": [{"measurement": "ClpP-dependent casein degradation in the absence of a chaperone", "setting": "ClpP", "value": "little or no degradation"}]}, {"compound": "C[C@H]1c2cccc(O)c2C(=O)C2=C(O)[C@]3(O)C(=O)C(C(N)=O)=C(O)[C@@H](N(C)C)[C@@H]3[C@@H](O)[C@@H]21.O", "note": "[Doxycycline]", "values": [{"measurement": "minimal chlamydicidal concentrations (MCCs)", "setting": "Chlamydia", "value": 1, "unit": "µg/mL"}]}, {"compound": "CC[C@H]1OC(=O)[C@H](C)[C@@H](O[C@H]2C[C@@](C)(OC)[C@@H](O)[C@H](C)O2)[C@H](C)[C@@H](O[C@@H]2O[C@H](C)C[C@H](N(C)C)[C@H]2O)[C@](C)(O)C[C@@H](C)CN(C)[C@H](C)[C@@H](O)[C@]1(C)O", "note": "[Azithromycin]", "values": [{"measurement": "minimal chlamydicidal concentrations (MCCs)", "setting": "Chlamydia", "value": 4, "unit": "µg/mL"}]}, {"compound": "CC(C)(C(=O)NCCSc1ccc(Cl)cc1)S(=O)(=O)c1ccc(C(F)(F)F)cn1", "note": "[Compound 20]", "values": [{"measurement": "toxicity against D. melanogaster (survival rate)", "setting": "D. melanogaster", "value": "did not show toxicity"}]}, {"compound": "2-bromoethylamine [Compound 21]", "values": [{"measurement": "bacterial death", "setting": "S. aureus JE2", "value": "bacterial death was not observed"}, {"measurement": "bacterial death", "setting": "E. coli K12", "value": "bacterial death was not observed"}]}, {"compound": "Cc1ccccc1N1CCN(C(=O)C(C)(C)S(=O)(=O)c2ccc(C(F)(F)F)cn2)CC1", "note": "[Compound 35, 2-methyl-1-(4-(o-tolyl)piperazin-1-yl)-2-((5-(trifluoromethyl)pyridin-2-yl)sulfonyl)propan-1-one]", "values": [{"measurement": "bacterial death", "setting": "S. aureus JE2", "value": "bacterial death was not observed"}, {"measurement": "bacterial death", "setting": "E. coli K12", "value": "bacterial death was not observed"}, {"measurement": "impact on chlamydiae (infectious progeny, IFU)", "setting": "[1]", "value": "remarkable impact"}]}, {"compound": "CC(C)(C(=O)NCCOc1ccccc1)S(=O)(=O)c1ccc(C(F)(F)F)cn1", "note": "[Compound 25, 2-Methyl-N-(2-Phenoxyethyl)-2-))5-(trifluoromethyl)pyridin-2-yl(sulfonyl(propenamide]", "values": [{"measurement": "bacterial death", "setting": "S. aureus JE2", "value": "bacterial death was not observed"}, {"measurement": "CL(int,H) Mean", "setting": "[4]", "value": "1461.60 mL/(min*kg bodywgt.)"}, {"measurement": "bacterial death", "setting": "E. coli K12", "value": "bacterial death was not observed"}, {"measurement": "impact on chlamydiae (infectious progeny, IFU)", "setting": "[1]", "value": "remarkable impact"}]}, {"compound": "CC(C)(C(=O)NCCOc1ccccc1)S(=O)(=O)c1ccc(C(F)(F)F)cc1", "note": "[Compound 24, 2-Methyl-N-(2-Phenoxyethyl)-2-))4-(trifluoromethyl)phenyl(sulfonyl(propenamide]", "values": [{"measurement": "CL(int,H) Mean", "setting": "[4]", "value": "1840.91 mL/(min*kg bodywgt.)"}, {"measurement": "toxicity against D. melanogaster (survival rate)", "setting": "D. melanogaster", "value": "did not show toxicity"}, {"measurement": "toxicity towards HaCaT cells", "setting": "[2]", "value": "more tolerated"}, {"measurement": "impact on chlamydiae (infectious progeny, IFU)", "setting": "[1]", "value": "remarkable impact"}]}]}
